This is an account of results in ChEMBL document CHEMBL4000142, “Probing the carboxyester side chain in controlled deactivation (-)-δ(8)-tetrahydrocannabinols” (J Med Chem, 2015).

Active and inactive are the calls of the source. The calls are words filed in the database; no cut-off is given here.

In series [1] the target is T1, Cannabinoid receptor 1 (Rattus norvegicus, UniProt P20272). Kind of series: Agonist activity at CB1 receptor in rat brain membranes assessed as reduction in forskolin-stimulated cAMP level measured from 3 data points after 30 mins. The class given is functional, cell membranes, Membrane. In general terms: cAMP levels reflect the balance of adenylyl cyclase and phosphodiesterase activity.

The nature of series [2]: Metabolic stability in mouse plasma assessed as esterase-mediated compound hydrolysis measured within 5 hrs by HPLC analysis. The class given is ADME. The following applies: […]. The method, boiled down: (§1)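 Compounds at 200 μM in mouse plasma, 37 °C, shaken at 100 rpm. Samples taken over time, diluted 1:4 in acetonitrile and centrifuged. Supernatant analysed by C18 reverse-phase HPLC with an acetonitrile/acidified water gradient and UV detection (204 and 230 nm). Half-life from exponential decay fit.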

Series [3] has as its target Cannabinoid receptor 2 (Homo sapiens, UniProt P34972). Nature of the series: Displacement of [3H]CP-55,940 from human CB2 receptor expressed in HEK293 cells by scintillation counting method. The class given is cell-based. The method, boiled down: (§2)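 Competition binding against [3H]CP-55,940. Membranes from rat brain (CB1) or from HEK293 cells expressing mouse or human CB2. IC50 from nonlinear regression, converted to Ki. Each experiment run in triplicate; Ki is the mean of three independent experiments.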
A general note: Displacement assays read how much labelled ligand stays bound in the presence of the test substance.

The target of series [4] is Cannabinoid receptor 2 (Mus musculus, UniProt P47936). Kind of series: Displacement of [3H]CP-55,940 from mouse CB2 receptor expressed in HEK293 cells by scintillation counting method. The class given is cell-based. The method in brief:
as §2

Series [5] in a line: Metabolic stability in mouse plasma assessed as esterase-mediated compound hydrolysis by measuring compound half life by HPLC analysis. The class given is ADME. The following applies: […]. The method, boiled down: as §1
Series [6] has as its target T1, Cannabinoid receptor 1. Kind of series: Displacement of [3H]CP-55,940 from CB1 receptor in rat brain membranes by scintillation counting method. The class given is cell membranes, Membrane. The method in brief:
as §2

Series [7] has as its system Rattus norvegicus. Kind of series: Hypothermic activity in sc dosed Sprague-Dawley rat assessed as reduction in body temperature at 0.03 mg/kg, sc measured after 6 hrs post dose relative to baseline. The class given is functional, organism-based.
In series [8] the test system is Rattus norvegicus. Nature of the series: Hypothermic activity in sc dosed Sprague-Dawley rat assessed as reduction in body temperature at 0.1 mg/kg, sc measured over 6 hrs post dose relative to baseline. The class given is functional, organism-based.
Series [9] concerns the target T1, Cannabinoid receptor 1. Nature of the series: Agonist activity at CB1 receptor in rat brain membranes assessed as reduction in forskolin-stimulated cAMP level measured from 8 data points after 30 mins. The class given is functional, cell membranes, Membrane.
Series [10] deals with Rattus norvegicus. Nature of the series: Hypothermic activity in sc dosed Sprague-Dawley rat measured over 6 hrs post dose. The class given is functional.
Series [11] has as its target Cannabinoid receptor 1 (Rattus norvegicus) (UniProt P20272). Nature of the series: Agonist activity at CB1 receptor in rat brain membranes assessed as reduction in forskolin-stimulated cAMP level after 30 mins relative to CP-55,940. To be noted: Membrane. The class given is functional, cell membranes.
The subject of series [12] is Rattus norvegicus. Kind of series: Hypothermic activity in sc dosed Sprague-Dawley rat assessed as reduction in body temperature at 0.03 mg/kg, sc measured after 3 hrs post dose relative to baseline. The class given is functional, organism-based.
The subject of series [13] is Rattus norvegicus. Nature of the series: Hypothermic activity in sc dosed Sprague-Dawley rat assessed as reduction in body temperature at 0.3 mg/kg, sc measured after 12 hrs post dose relative to baseline. The class given is functional, organism-based.

Sequence of Cannabinoid receptor 2 (Homo sapiens, UniProt P34972) (P34972 whole entry): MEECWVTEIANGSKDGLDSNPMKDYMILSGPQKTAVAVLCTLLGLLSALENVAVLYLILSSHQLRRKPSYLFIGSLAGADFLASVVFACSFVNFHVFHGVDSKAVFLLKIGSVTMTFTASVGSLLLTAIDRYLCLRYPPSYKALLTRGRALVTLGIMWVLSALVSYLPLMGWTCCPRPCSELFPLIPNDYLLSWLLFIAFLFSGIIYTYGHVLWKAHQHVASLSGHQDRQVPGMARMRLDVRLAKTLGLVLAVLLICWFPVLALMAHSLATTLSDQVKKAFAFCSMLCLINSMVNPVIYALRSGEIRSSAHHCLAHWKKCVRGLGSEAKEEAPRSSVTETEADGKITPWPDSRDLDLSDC
Sequence of Cannabinoid receptor 2 (Mus musculus, UniProt P47936) (P47936 whole entry): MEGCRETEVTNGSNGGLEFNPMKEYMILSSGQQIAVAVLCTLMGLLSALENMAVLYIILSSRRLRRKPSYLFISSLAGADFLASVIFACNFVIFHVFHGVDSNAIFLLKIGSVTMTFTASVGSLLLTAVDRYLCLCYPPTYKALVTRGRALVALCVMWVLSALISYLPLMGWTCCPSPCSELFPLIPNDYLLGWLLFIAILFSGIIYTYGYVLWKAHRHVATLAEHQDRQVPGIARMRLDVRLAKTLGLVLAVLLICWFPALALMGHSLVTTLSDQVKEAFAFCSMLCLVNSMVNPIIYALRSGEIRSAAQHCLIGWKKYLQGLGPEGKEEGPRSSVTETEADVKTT
T1 sequence (P20272 whole entry): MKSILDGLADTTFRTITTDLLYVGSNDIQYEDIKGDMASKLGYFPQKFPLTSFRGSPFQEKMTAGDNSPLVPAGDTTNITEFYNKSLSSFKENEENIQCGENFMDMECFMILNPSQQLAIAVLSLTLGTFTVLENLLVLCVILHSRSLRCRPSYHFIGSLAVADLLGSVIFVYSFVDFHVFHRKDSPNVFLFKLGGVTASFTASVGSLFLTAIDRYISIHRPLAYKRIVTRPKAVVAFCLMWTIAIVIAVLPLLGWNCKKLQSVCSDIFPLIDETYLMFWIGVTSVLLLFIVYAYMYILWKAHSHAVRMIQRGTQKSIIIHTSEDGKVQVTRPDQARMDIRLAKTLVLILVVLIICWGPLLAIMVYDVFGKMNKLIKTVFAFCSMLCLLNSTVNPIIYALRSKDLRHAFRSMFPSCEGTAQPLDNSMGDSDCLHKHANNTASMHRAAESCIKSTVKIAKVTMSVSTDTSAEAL
Sequence of Cannabinoid receptor 1 (Rattus norvegicus) (P20272 whole entry): as above

The EC50 is the midpoint of the concentration-response curve. Consider `CCCCCNC(=O)C(C)(C)c1cc(O)c2c(c1)OC(C)(C)[C@@H]1CC=C(C)C[C@@H]21`, for which, on Cannabinoid receptor 1 [1], the EC50 was in the range of 1 to 10 nM. In addition, the Stability entry in [2] is listed as “Stable”.

One may read the Ki as a dissociation constant, usually derived from enzyme kinetics or from competition with a known ligand. Low values mean tighter binding, high ones weaker binding. Regarding `CCCCC(=O)OCC(C)(C)c1cc(O)c2c(c1)OC(C)(C)[C@@H]1CC=C(C)C[C@@H]21`, the inhibition constant (Ki) at Cannabinoid receptor 2 [3] came to 1 nM; on Cannabinoid receptor 2 [4], 1.2 nM; at Cannabinoid receptor 1 [6] it was 0.5 nM. In addition, the t1/2 in series [5] worked out at 9.5 min.

As to `CCOC(=O)C(C)(C)c1cc(O)c2c(c1)OC(C)(C)[C@@H]1CC=C(C)C[C@@H]21`, the EC50 on Cannabinoid receptor 1 [1] is 1 to 10 nM.

Consider `CCCSC(=O)C(C)(C)c1cc(O)c2c(c1)OC(C)(C)[C@@H]1CC=C(C)C[C@@H]21`, for which the inhibition constant (Ki) was 0.7 nM at Cannabinoid receptor 2 [3], 0.8 nM on Cannabinoid receptor 2 [4] and 0.5 nM at Cannabinoid receptor 1 [6]. Also, the t1/2 in series [5] was 312 min.

For `CCCCOC(=O)C1(c2cc(O)c3c(c2)OC(C)(C)[C@@H]2CC=C(C)C[C@@H]32)CCC1`, on Cannabinoid receptor 1 [1], the EC50 is less than 1 nM. In series [5], the t1/2 is on record as 36.3 min.

With `CC1=CC[C@@H]2[C@@H](C1)c1c(O)cc(C(C)(C)C(=O)OCCCCCBr)cc1OC2(C)C`, the inhibition constant (Ki) on Cannabinoid receptor 2 [3] is 0.6 nM; at Cannabinoid receptor 2 [4], 1.1 nM; on Cannabinoid receptor 1 [6], 1.2 nM.

The term ED50 denotes the dose at which the effect has come halfway, by size or by number of responders. For orientation: Emax means the size of the effect at its maximum, as opposed to the concentration needed. In the case of `CC1=CC[C@@H]2[C@@H](C1)c1c(O)cc(C(C)(C)C(=O)OCCCC#N)cc1OC2(C)C`, the outcome in the series on Rattus norvegicus [7] was inactive. This compound also yielded a Ki on Cannabinoid receptor 2 [4] of 0.8 nM. For the same compound, the deltaT was less than 4.5 °C in the series on Rattus norvegicus [8] and 2 °C in the series with Rattus norvegicus [12]. The figures for the 50% effective concentration (EC50) at Cannabinoid receptor 1 [1] and at Cannabinoid receptor 1 [9] were less than 1 nM and 0.9 nM, respectively. Further, the Activity result in the series with Rattus norvegicus [10] is “Dose-dependent effect”. Further, in the series on Rattus norvegicus [10], it took a dose of 0.034 mg/kg to reach the 50% effect level (ED50). For the same compound, the maximal effect (Emax) in series [11] turned out to be 89%. Also, the t1/2 in [5] is recorded as 46.5 min.

Consider `CC1=CC[C@@H]2[C@@H](C1)c1c(O)cc(C(C)(C)C(=O)OCCBr)cc1OC2(C)C`, for which the values for the inhibition constant (Ki) on Cannabinoid receptor 2 [3] and at Cannabinoid receptor 1 [6] were 2.9 nM and 7.7 nM, respectively.

On to `CC1=CC[C@@H]2[C@@H](C1)c1c(O)cc(C(C)(C)C(=O)OCCCCBr)cc1OC2(C)C`, for which the inhibition constant (Ki) at Cannabinoid receptor 2 [3] is 0.8 nM; on Cannabinoid receptor 2 [4] it was 0.9 nM; on Cannabinoid receptor 1 [6] it was 1.2 nM. Also, the t1/2 in [5] came out at 12.9 min.

In the case of `CC1=CC[C@@H]2[C@@H](C1)c1c(O)cc(C3(C(=O)OCCCCC#N)CCC3)cc1OC2(C)C`, the EC50 on Cannabinoid receptor 1 [1] was 1 to 10 nM. In addition, the t1/2 in series [5] was 115 min.

For `CCCCOC(=O)Cc1cc(O)c2c(c1)OC(C)(C)[C@@H]1CC=C(C)C[C@@H]21`, in series [5], the t1/2 came to 0.7 min.

For `CC1=CC[C@@H]2[C@@H](C1)c1c(O)cc(CC(=O)OCCCCC#N)cc1OC2(C)C`, the concentration for a half-maximal effect (EC50) on Cannabinoid receptor 1 [1] is 10 to 100 nM. Further, the t1/2 in [5] came to 3.2 min.

Regarding `CC1=CC[C@@H]2[C@@H](C1)c1c(O)cc(C(C)(C)C(=O)OCCCCC#N)cc1OC2(C)C`, the Ki was 0.9 nM at Cannabinoid receptor 2 [3] and 0.1 nM on Cannabinoid receptor 2 [4]. In addition, the EC50 on Cannabinoid receptor 1 [1] lay within 1 to 10 nM. For the same compound, the t1/2 in series [5] is on record as 40.4 min.

With `COC(=O)C(C)(C)c1cc(O)c2c(c1)OC(C)(C)[C@@H]1CC=C(C)C[C@@H]21`, the inhibitory constant (Ki) came out at 34.5 nM on Cannabinoid receptor 2 [3] and 36.9 nM on Cannabinoid receptor 2 [4].

As for `CC1=CC[C@@H]2[C@@H](C1)c1c(O)cc(C(C)(C)C(=O)OCCCn3ccnc3)cc1OC2(C)C`, the results for the Ki on Cannabinoid receptor 2 [3] and at Cannabinoid receptor 2 [4] were 1.3 nM and 2.1 nM, respectively. Besides, the EC50 on Cannabinoid receptor 1 [1] fell in the range of 1 to 10 nM. The t1/2 in series [5] amounted to 271 min.

For `CCCCOC(=O)C(C)(C)c1cc(O)c2c(c1)OC(C)(C)[C@@H]1CC=C(C)C[C@@H]21`, the half-maximal effective concentration (EC50) at Cannabinoid receptor 1 [1] was less than 1 nM. Also, the outcome in the series on Rattus norvegicus [13] was Active. In the series on Rattus norvegicus [10], this compound had an ED50 of 0.37 mg/kg. Besides, in series [5], the t1/2 is listed as 12.4 min.

Consider `CC1=CC[C@@H]2[C@@H](C1)c1c(O)cc(C(C)(C)C(=O)OCCCCn3ccnc3)cc1OC2(C)C`, for which the inhibition constant (Ki) on Cannabinoid receptor 2 [3] stood at 7.7 nM; on Cannabinoid receptor 2 [4], 8.2 nM. In addition, the t1/2 in series [5] came out at 392 min.

Consider `CC1=CC[C@@H]2[C@@H](C1)c1c(O)cc(C(C)(C)CO)cc1OC2(C)C`, for which the Ki on Cannabinoid receptor 2 [3] and at Cannabinoid receptor 2 [4] was more than 10000 nM in each case.

The compound `CC1=CC[C@@H]2[C@@H](C1)c1c(O)cc(C(C)(C)C(=O)OCCCBr)cc1OC2(C)C` yielded a Ki at Cannabinoid receptor 2 [3] of 0.7 nM. That is a sub-nanomolar value.

On to `CC1=CC[C@@H]2[C@@H](C1)c1c(O)cc(CC(=O)OCCCCBr)cc1OC2(C)C`, for which the t1/2 in series [5] is 1.7 min.

In the case of `CC1=CC[C@@H]2[C@@H](C1)c1c(O)cc(C3(C(=O)OCCCCBr)CCC3)cc1OC2(C)C`, in series [5], the t1/2 worked out at 47.9 min.
